MrgX1 PAM – human MrgX1 positive allosteric modulation, primary screen. Q96LB2. MrgX1-HEK293, Fluo-4 calcium flux, FDSS; hits give high values. B-score at 10 µM. hit rate 0.63% among 310,000;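 active means plate-corrected calcium response at least 3 library SD above typical, normal starting fluorescence, not activating the receptor alone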;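 further: compound read alongside a low EC10 to EC30 dose of BAM8-22 agonist; peak minus trough fluorescence over baseline measured at the second addition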
Target sequence (Q96LB2 whole entry, looked up): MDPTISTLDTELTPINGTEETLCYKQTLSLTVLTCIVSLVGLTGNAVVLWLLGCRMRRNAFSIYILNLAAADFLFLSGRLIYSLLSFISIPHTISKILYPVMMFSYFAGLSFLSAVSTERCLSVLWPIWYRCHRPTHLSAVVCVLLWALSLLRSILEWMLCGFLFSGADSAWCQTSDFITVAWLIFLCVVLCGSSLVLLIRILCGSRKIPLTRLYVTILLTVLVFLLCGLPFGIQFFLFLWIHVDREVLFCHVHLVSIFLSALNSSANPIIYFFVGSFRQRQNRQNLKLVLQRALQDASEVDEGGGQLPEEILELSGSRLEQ
RGS4 block – human RGS4 inhibition. B-score at 10 µM. hit rate 0.45% among 310,000. HEK293 M3R/RGS4 inducible, Fluo-4 calcium flux; hits give high values; triggered by carbachol at its EC20. P49798;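 active means B-score, a plate-corrected calcium signal, over three deviations above library mean, with baseline fluorescence within five deviations of library mean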;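 further: RGS4 expression induced by doxycycline in cells with stable M3 receptor; B-score is computed from the integrated fluorescence ratio over baseline after carbachol; higher B-score means a larger calcium signal and so more RGS4 inhibition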
Target sequence (P49798 whole entry, looked up): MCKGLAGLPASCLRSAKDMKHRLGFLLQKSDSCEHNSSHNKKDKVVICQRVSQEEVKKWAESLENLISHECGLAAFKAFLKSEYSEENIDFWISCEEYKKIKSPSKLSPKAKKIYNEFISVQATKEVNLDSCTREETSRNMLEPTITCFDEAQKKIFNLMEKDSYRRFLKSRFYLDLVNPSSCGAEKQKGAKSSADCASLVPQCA
MrgX1 antag – blocks BAM8-22 activation of human MrgX1 receptor; Q96LB2; MRGX1-HEK293 calcium flux, Fluo-4, BAM8-22 antagonism; hits give low values; B-score at 10 µM; hit rate 1.3% among 310,000;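 active means calcium-response B-score plate-corrected more than 3 library SD below zero, starting fluorescence within 5 deviations, no agonist response on first addition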;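 further: peak minus trough fluorescence over baseline after final BAM8-22 challenge near maximal dose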
MrgX1 ag – human MrgX1 receptor agonism, primary screen; hit rate 0.44% among 310,000; MrgX1-HEK293 cells, Fluo-4 calcium fluorescence, agonist mode; hits give high values; B-score at 10 µM;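 active means calcium response B-score plate-corrected fluorescence ratio at least 3 library SD, with starting fluorescence B-score inside 5 SD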
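Material: MrgX1-expressing HEK293 cells; input: 15,000 cells per well; doses: test compound given as first of three sequential additions; schedule: overnight plating before 1 h dye loading; technique: Fluo-4 NW calcium-flux fluorescence, kinetic read; evaluation: baseline-normalised fluorescence change ratio, B-scored; control set: plate-wise positive and negative controls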
RGS4 act – RGS4 potentiation or activation; HEK293 M3R/inducible RGS4, carbachol calcium flux Fluo4; hits give low values; B-score at 10 µM; hit rate 0.92% among 310,000;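 active means B-score of the integrated calcium signal more than 4 SD below the library mean, with starting fluorescence not abnormally high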;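 further: negative B-score means reduced calcium response which marks RGS4 activation or potentiation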
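Material: Inducible-RGS4 HEK293 cells carrying M3 receptor; also added: carbachol at ECmax as muscarinic agonist stimulus; incubation: compound preincubation 20 min at room temperature before agonist; signal: Fluo4-AM (2 µM) calcium-flux fluorescence, kinetic read; measure: integrated calcium ratio converted to B score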
MrgX1 ant reconf – confirmation of human MrgX1 receptor antagonists; shares compounds with MrgX1 antag; MrgX1-HEK293, BAM8-22 calcium flux, Fluo-4; hits give low values; remaining BAM8-22 calcium response % of control (hits give low values), % at 10 µM; hit rate 19% among 2,300; AID 602420;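 active means remaining agonist calcium response no higher than 100% minus 3 SD of agonist-only control wells, with starting fluorescence near control levels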;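 further: agonist BAM8-22 given at a near maximal EC90 to ECmax level; peak minus minimum fluorescence divided by baseline after agonist addition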
HEK293 Ca flux – activity in parental HEK293 cells lacking MrgX1 | Fluo-4 calcium fluorescence, FDSS | hit rate 2% among 4,000 | shares compounds with MrgX1 antag | fluorescence ratio F(max-min)/F0 at 10 µM;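 active means duplicate-averaged calcium fluorescence ratio at least three times the standard deviation of buffer wells, a nonspecific response in parental cells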
HEK293 Ca counter – activity in parental HEK293 cells without MrgX1 | shares compounds with MrgX1 antag | parental HEK293 calcium flux, Fluo-4 fluorescence ratio; hits give high values | fluorescence ratio F(max-min)/F0 at 10 µM | hit rate 0.4% among 4,000;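 active means calcium fluorescence ratio, averaged over duplicates, at least 3 SD of the buffer-well ratio, meaning a nonspecific response in receptor-free cells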;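 further: untransfected parental HEK293 lacking MrgX1 used as counterscreen for MrgX1 allosteric activators; fluorescence change taken during the second addition on a kinetic imager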
HEK293 Ca cntr2 – MrgX1 activator counter-screen hit in parental HEK293 cells; hit rate 8.7% among 4,000; fluorescence ratio F(max-min)/F0 at 10 µM; shares compounds with MrgX1 antag; AID 624115; Fluo-4 calcium fluorescence (FDSS); hits give high values;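 active means calcium fluorescence ratio at least three times the spread of buffer wells, meaning a non-specific response in parental cells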
Large screens that a line does not name were inactive (follow-up assays come after a bar, where shown). This is a sample that favours compounds with a hit; in the whole collection about 3.5% have one here.

Cn1c(SCC(=O)N=Nc2c(O)[nH]c3ccccc23)nc2ccccc21	none
O=C(Nc1ccc2nn(-c3ccccc3)nc2c1)c1cccnc1	MrgX1 antag -5.7 | MrgX1 ant reconf 84% | HEK293 Ca flux inactive | HEK293 Ca counter inactive | HEK293 Ca cntr2 inactive
Cc1occc1C(=O)N/N=C/c1cccs1	MrgX1 antag -10 | MrgX1 ant reconf 83% | HEK293 Ca flux inactive | HEK293 Ca counter inactive | HEK293 Ca cntr2 inactive
Cc1ccc(NC(=O)CCNS(=O)(=O)c2ccccc2)cc1S(=O)(=O)N1CCOCC1	MrgX1 antag -6.7 | MrgX1 ant reconf inactive | HEK293 Ca flux inactive | HEK293 Ca counter inactive | HEK293 Ca cntr2 inactive
COC(=O)c1sc(-c2ccc(C(C)(C)C)cc2)cc1NC(=O)COCC(=O)O	MrgX1 antag -4.7 | MrgX1 ant reconf 68% | HEK293 Ca flux inactive | HEK293 Ca counter inactive | HEK293 Ca cntr2 60
CCOC(=O)c1ccc(NC(=O)CCNS(=O)(=O)c2cccs2)cc1	MrgX1 antag -5.4 | MrgX1 ant reconf inactive | HEK293 Ca flux inactive | HEK293 Ca counter inactive | HEK293 Ca cntr2 inactive
CCOC(=O)C[C@H]1c2cc(F)ccc2S(=O)(=O)N1C1CCCCC1	MrgX1 antag -6.42 | MrgX1 ant reconf inactive | HEK293 Ca flux inactive | HEK293 Ca counter inactive | HEK293 Ca cntr2 inactive
N#CC1=C(N)Oc2cc3c(cc2C1c1ccc(Cl)cc1)OCO3 (configuration not stated)	MrgX1 antag -7.9 | MrgX1 ant reconf inactive | HEK293 Ca flux inactive | HEK293 Ca counter inactive | HEK293 Ca cntr2 inactive
NC(=O)c1csc(-c2ccncc2)n1	MrgX1 antag -5.65 | MrgX1 ant reconf inactive | HEK293 Ca flux inactive | HEK293 Ca counter inactive | HEK293 Ca cntr2 inactive
Cc1c(Cl)cccc1NC(=S)NCCCN(C)C	MrgX1 antag -5.5 | MrgX1 ant reconf inactive | HEK293 Ca flux inactive | HEK293 Ca counter inactive | HEK293 Ca cntr2 inactive
N#Cc1sc2nc(-c3ccccc3)cc(-c3ccco3)c2c1N	MrgX1 antag -10 | MrgX1 ant reconf inactive | HEK293 Ca flux inactive | HEK293 Ca counter inactive | HEK293 Ca cntr2 inactive
COc1ccccc1C(=O)NC1CCCCCCC1	MrgX1 antag -11 | MrgX1 ant reconf inactive | HEK293 Ca flux inactive | HEK293 Ca counter inactive | HEK293 Ca cntr2 inactive
COc1cccc(C(=O)N2CCN(C(=O)C3CC3)CC2)c1	none (no result: MrgX1 PAM, MrgX1 antag, MrgX1 ag)
Cc1ccc(Nc2ccc(NCc3ccccc3)nn2)cc1C	none
O=C(O)c1ccc(-n2c(=O)c3ccccc3c3ccccc3c2=O)cc1	MrgX1 antag -6.34 | MrgX1 ant reconf inactive | HEK293 Ca flux inactive | HEK293 Ca counter inactive | HEK293 Ca cntr2 inactive
CCOc1ccc(OCc2ccc(C(=O)N3CCCCC3)o2)cc1	none
S=C(Nc1cccc2ccccc12)NC1CCCCC1	MrgX1 antag -5.4 | MrgX1 ant reconf inactive | HEK293 Ca flux inactive | HEK293 Ca counter inactive | HEK293 Ca cntr2 inactive
COc1ccc(C(=O)Cn2nnc(-c3cccs3)n2)cc1	none
COc1cccc(/C=C2\CCc3ccccc3C2=O)c1	none
COCCCNC(=S)N1CCN(c2nc(-c3ccc(F)cc3)cs2)CC1	none
COc1ccc(NC(=O)c2cc3cccc(OC)c3oc2=Nc2ccc(C(=O)O)cc2)cc1OC	none (no result: MrgX1 PAM, MrgX1 antag, MrgX1 ag)
CCN(CC)S(=O)(=O)c1cc(NC(=O)CN2C(=O)NC3(CCCc4ccccc43)C2=O)ccc1C (configuration not stated)	MrgX1 antag -6.07 | MrgX1 ant reconf 85.3% | HEK293 Ca flux inactive | HEK293 Ca counter inactive | HEK293 Ca cntr2 inactive
CCCCCOC(=O)c1ccc(OC(=O)c2cncc(Br)c2)cc1	none
CCOC(=O)C1CCCN(C(=O)c2cc(Nc3ccc(OC)c(OC)c3)nc3ccccc23)C1 (configuration not stated)	none

Screens: PubChem BioAssay, Johns Hopkins Ion Channel Center
